≈ marks a conversion by molar mass, not a printed value. Where “and” joins values, the source holds several entries; their conditions need not be identical. Equal entries are not always repeated. Entries after “also recorded” stand apart in the source; their conditions may differ. Where two headings read alike, the source gives them in different places.
Legend:
C. difficile ATCC 43596 = test: microbe, parasite or virus in culture; format: cell-based, Clostridium difficile; settings: for MIC: Clostridioides difficile, ATCC43596, read-out: C. difficile ATCC 43596 MIC
Hydrogenivirga spp. MraY = format: biochemical; settings: for IC50: read-out: MraY inhibition IC50
E. coli WecA = molecular target: T1, E. coli WecA (Escherichia coli, UniProt P0AC78); test: biochemical; format: biochemical
T1 sequence (P0AC78 1-367): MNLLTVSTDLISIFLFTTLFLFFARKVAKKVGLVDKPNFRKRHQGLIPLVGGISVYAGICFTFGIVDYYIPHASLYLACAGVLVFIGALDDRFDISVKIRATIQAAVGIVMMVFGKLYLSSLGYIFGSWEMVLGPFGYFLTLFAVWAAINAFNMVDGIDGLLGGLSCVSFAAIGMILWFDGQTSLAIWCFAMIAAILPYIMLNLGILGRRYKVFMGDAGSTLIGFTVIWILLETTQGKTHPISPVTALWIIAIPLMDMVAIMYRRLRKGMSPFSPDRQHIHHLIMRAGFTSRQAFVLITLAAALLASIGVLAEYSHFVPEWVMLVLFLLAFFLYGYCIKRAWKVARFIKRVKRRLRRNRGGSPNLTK

Staphylococcus aureus = format: cell-based
[1] = test system: C. difficile (ATCC 43596) spores; test: C. difficile spore viability / outgrowth assay; format: cell-based, Clostridium difficile; settings: 24 h treatment, taurocholate agar
[2] = test system: Staphylococcus pneumoniae; format: cell-based
sheep blood = test: Hemolysis assay; format: cell-based; settings: for IC50: read-out: hemolysis IC50, sheep blood
[3] = test system: Bacillus subtilis (ATCC 6051); test: microbe, parasite or virus in culture; format: cell-based; settings: ATCC6051, read-out: MIC Bacillus subtilis
Water solubility = format: physicochemical
M. smegmatis WecA = molecular target: T2, M. smegmatis WecA (Mycolicibacterium smegmatis, UniProt A0R211); test: WecA inhibition assay; format: biochemical
T2 sequence (A0R211 1-406): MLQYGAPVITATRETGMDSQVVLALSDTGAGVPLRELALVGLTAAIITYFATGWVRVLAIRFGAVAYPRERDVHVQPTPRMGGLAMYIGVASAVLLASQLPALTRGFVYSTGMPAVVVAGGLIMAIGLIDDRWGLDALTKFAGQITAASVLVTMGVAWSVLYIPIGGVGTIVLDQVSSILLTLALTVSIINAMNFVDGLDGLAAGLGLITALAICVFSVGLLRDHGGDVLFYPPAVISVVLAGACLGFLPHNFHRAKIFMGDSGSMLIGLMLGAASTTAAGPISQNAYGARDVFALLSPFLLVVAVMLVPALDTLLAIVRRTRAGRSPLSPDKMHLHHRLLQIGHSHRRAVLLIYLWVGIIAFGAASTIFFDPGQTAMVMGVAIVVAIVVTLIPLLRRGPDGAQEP

Vero cells = test: Vero cell cytotoxicity; format: cell-based, African green monkey
Summary of the method: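 Vero cells (ATCC CCL-81) grown in flasks, then seeded into 96-well plates in Eagle's minimum essential medium with 10% FBS and penicillin–streptomycin. Test compound stock was 1 mg per 100 μL in PEG 300–water (1/1). Serial dilutions spanning 0.78–200 μg/mL were added, with known-toxicity control compounds on every plate. After incubation, cytotoxicity was read by MTT.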

[4] = test system: Clostridium perfringens (ATCC 13124); test: microbe, parasite or virus in culture; format: cell-based; settings: ATCC13124, read-out: MIC Clostridium perfringens
[5] = test system: all Gram-negative bacteria tested; format: cell-based
Lactobacillus spp. = format: cell-based
[6] = test system: C. difficile spore outgrowth; settings: high concentrations; cited from earlier work
vegetative C. difficile = settings: cited from earlier work
M. jannaschii AglH = molecular target: T3, M. jannaschii AglH (Methanocaldococcus jannaschii, UniProt Q58513); test: AglH counterselection assay; format: biochemical; settings: read-out: AglH inhibition IC50, M. jannaschii AglH
T3 sequence (Q58513 1-301): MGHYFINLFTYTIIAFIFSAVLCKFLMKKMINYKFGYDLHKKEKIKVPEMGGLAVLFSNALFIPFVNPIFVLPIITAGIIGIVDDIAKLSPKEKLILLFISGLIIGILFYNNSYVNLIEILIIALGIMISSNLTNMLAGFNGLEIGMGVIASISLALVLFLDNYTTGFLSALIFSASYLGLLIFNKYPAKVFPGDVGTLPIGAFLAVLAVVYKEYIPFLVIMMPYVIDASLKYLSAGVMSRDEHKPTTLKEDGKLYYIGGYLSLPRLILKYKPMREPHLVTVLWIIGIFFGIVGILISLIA

In the case of `CN(CCCN)[C@H](C(=O)O)[C@@H](O[C@@H]1O[C@H](CN)[C@@H](O)[C@H]1O)[C@H]1O[C@@H](n2ccc(=O)[nH]c2=O)C(O)C1O` (stereo partly drawn) [compound 5, FR-900493-5′R,6′S-Diastereomer], the MIC (C. difficile ATCC 43596) is reported as > 25 µg/mL and the IC50 (Hydrogenivirga spp. MraY) is reported as > 100 µM.

With `CN(CCCN)[C@@H](C(=O)O)[C@@H](O[C@@H]1O[C@H](CN)[C@@H](O)[C@H]1O)[C@H]1O[C@@H](n2ccc(=O)[nH]c2=O)C(O)C1O` (stereo partly drawn) [compound 6, FR-900493-5′R, 6′R-Diastereomer] the MIC (C. difficile ATCC 43596) was > 25 µg/mL and the IC50 (Hydrogenivirga spp. MraY) was > 100 µM.

For `CN(CCCN)[C@H](C(N)=O)[C@H](O[C@@H]1O[C@H](CN)[C@@H](O)[C@H]1O)[C@H]1O[C@@H](n2ccc(=O)[nH]c2=O)C(O)C1O` (some centres unmarked) [compound 7, FR-900493-Amide], the “WecA inhibitory activity (in words)” value (E. coli WecA) was “equal to that of 1”, the MIC (C. difficile ATCC 43596) was > 25 µg/mL and the “MraY inhibitory activity (in words)” value (Hydrogenivirga spp. MraY) was “equal to that of 1”. The IC50 (Hydrogenivirga spp. MraY) was 25 ± 9.67 µM.

With `NCCCN[C@H](C(N)=O)[C@H](O[C@@H]1O[C@H](CN)[C@@H](O)[C@H]1O)[C@H]1O[C@@H](n2ccc(=O)[nH]c2=O)C(O)C1O` (some centres unmarked) [compound 8, De N-Methyl FR-900493] the IC50 (E. coli WecA) was > 100 µM, the “WecA inhibitory activity (in words)” value (E. coli WecA) was “completely lost” and the MIC (C. difficile ATCC 43596) was > 25 µg/mL. For the same compound, the “MraY inhibitory activity (in words)” value (Hydrogenivirga spp. MraY) was “completely lost” and the IC50 (Hydrogenivirga spp. MraY) was > 100 µM.

With `NC[C@H]1O[C@@H](O[C@@H]([C@H](NCCCC(=O)NCc2ccc(N3CCC(Oc4ccc(OC(F)(F)F)cc4)CC3)cc2)C(N)=O)[C@H]2O[C@@H](n3ccc(=O)[nH]c3=O)C(O)C2O)[C@H](O)[C@@H]1O` (some centres unmarked) [compound 11] the “growth inhibition of Staphylococcus aureus” value (Staphylococcus aureus) was > 25.0 µg/mL, the “outgrowth of C. difficile spores (in words)” value (“outgrowth … (in words)” below) ([1]; 2× MIC) was “prevented the outgrowth; also recorded: inhibited the outgrowth” and the “C. difficile ATCC 43596 MIC” value (C. difficile ATCC 43596) was 3.25 ± 4.40 µg/mL. For the same compound, the “anti-C. difficile activity in library screen” value (C. difficile ATCC 43596) was “displayed anti-C. difficile activity”, the MIC (C. difficile ATCC 43596) was 3.25 µg/mL (≈ 3.69 µM) and the “growth inhibition of Staphylococcus pneumoniae” value [2] was > 25.0 µg/mL. For the same compound, the “induction of hemolysis (in words)” value (sheep blood; at 100 μM concentration) was “does not induce hemolysis”, the IC50 (sheep blood; listed as UT-17460 (11)) was 206 ± 4.33 µM and the MIC [3] was 1.6 µg/mL (≈ 1.81 µM). For the same compound, the “water solubility of 11 relative to 10” value (Water solubility; greater than 10) was 200 times, the solubility (Water solubility; water) was 22 mg/mL (≈ 24900 µM) and the IC50 (M. smegmatis WecA) was 250 nM. The IC50 (Vero cells; Chlorocebus sabaeus, Vero, read-out: Vero cells IC50, cytotoxicity, MTT) was 65 ± 4.65 µM, the “cytotoxicity against Vero cells of 11 relative to 10” value (Vero cells; less cytotoxic than 10) was “approximately 8 times” and the MIC [4] was 3.1 µg/mL (≈ 3.52 µM). The “growth inhibition of all Gram-negative bacteria tested” value [5] was > 25.0 µg/mL and the “growth inhibition of Lactobacillus spp.” value (Lactobacillus spp.) was > 25.0 µg/mL.

With `CN(CCCC(=O)NCc1ccc(N2CCC(Oc3ccc(OC(F)(F)F)cc3)CC2)cc1)[C@H](C(N)=O)[C@H](O[C@@H]1O[C@H](CN)[C@@H](O)[C@H]1O)[C@H]1O[C@@H](n2ccc(=O)[nH]c2=O)C(O)C1O` (some centres unmarked) [compound 12] the “anti-C. difficile activity in library screen” value (C. difficile ATCC 43596) was “displayed anti-C. difficile activity”, the MIC (C. difficile ATCC 43596) was 50 ± 5.81 µg/mL (≈ 55.8 µM) and the “MraY inhibitory activity relative to FR-900493 (1)” value (Hydrogenivirga spp. MraY) was > 3 fold.

For `CCc1c(Cl)c(O)c(Cl)c(O)c1C(=O)O[C@H]1[C@H](O)[C@H](OC)[C@H](OC/C2=C\C=C\C[C@H](O)/C(C)=C/[C@H](CC)[C@@H](O[C@@H]3OC(C)(C)[C@@H](OC(=O)C(C)C)[C@H](O)[C@@H]3O)/C(C)=C/C(C)=C/C[C@@H]([C@@H](C)O)OC2=O)O[C@@H]1C` [fidaxomicin], the “concentration inhibiting C. difficile spore outgrowth” value [6] is given as 4.0 to 14 µg/mL and the MIC90 (vegetative C. difficile) is given as 0.5 µg/mL (≈ 0.473 µM).

With `CC(=O)NC[C@H]1CN(c2ccc(N3CCOCC3)c(F)c2)C(=O)O1` [linezolid] the “outgrowth … (in words)” value ([1]; 5× MIC) was “did not inhibit the spore outgrowth”.

With `Cc1ncc([N+](=O)[O-])n1CCO` [metronidazole] the “outgrowth … (in words)” value ([1]; 5× MIC) was “did not inhibit the spore outgrowth”.

With `CN[C@H](CC(C)C)C(=O)N[C@H]1C(=O)N[C@@H](CC(N)=O)C(=O)N[C@H]2C(=O)N[C@H]3C(=O)N[C@H](C(=O)N[C@H](C(=O)O)c4cc(O)cc(O)c4-c4cc3ccc4O)[C@H](O)c3ccc(c(Cl)c3)Oc3cc2cc(c3O[C@@H]2O[C@H](CO)[C@@H](O)[C@H](O)[C@H]2O[C@H]2C[C@](C)(N)[C@H](O)[C@H](C)O2)Oc2ccc(cc2Cl)[C@H]1O` [vancomycin, reference compound] the IC50 (E. coli WecA) was > 50 µM, the “outgrowth … (in words)” value ([1]; 5× MIC) was “did not inhibit the spore outgrowth” and the MIC (C. difficile ATCC 43596) was 2.5 µg/mL (≈ 1.73 µM). For the same compound, the IC50 (Hydrogenivirga spp. MraY) was > 50 µM.

With tunicamycin [reference compound] the “C. difficile ATCC 43596 MIC” value (C. difficile ATCC 43596) was >25.0 µg/mL and >50.0 µg/mL, the IC50 (sheep blood) was 15 ± 7.83 µM and the IC50 (M. jannaschii AglH) was 13.3 ± 8.1 µM.
